Rows were chosen to be rich in hits. Some 1.8% of all compounds tested hit in one or more screens of this group.
TbMetRS inhib = Trypanosoma brucei MetRS inhibition; purified T. brucei MetRS, ATP depletion, Kinase-Glo luminescence; actives 0.4% (n = 360,000); inhibition, % at 11.9 µM;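 active = inhibition above a per-plate cutoff of the control wells' mean inhibition plus 3 SD, cut at about 5.5% in these data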;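 also: 0% = DMSO wells median and 100% = median of wells with control inhibitor compound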
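Dosing: 11.9 µM single point; system: parasite MetRS enzyme; technique: luminescence of leftover ATP; times: 15 min enzyme-compound preincubation, 2 h reaction, 10 min detection, 25 °C; replicates: each compound tested once; read-out basis: percent inhibition relative to median high and low control wells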
p-CIP stab down = compounds decreasing mouse p/CIP protein stability; Q05BA5; F442A p/CIP-EGFP cells, EGFP fluorescence, 16 h; decrease of EGFP signal, % at 10 µM; actives 0.01% (n = 290,000); AID 1984;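 active = EGFP signal decrease of at least 30% at 10 µM or well 3 SD below plate mean, unless failing retest; inactive = the rest, including hits failing retest or dose response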
PHOSPHO1 block = blocks human PHOSPHO1 phosphatase activity | actives 1.1% (n = 290,000) | inhibition, % at 13.3 µM | AID 1565 | recombinant PHOSPHO1, absorbance phosphatase assay | Q8TCT1; in the data active = inhibition above about 60%
Target sequence (Q8TCT1 whole entry, looked up): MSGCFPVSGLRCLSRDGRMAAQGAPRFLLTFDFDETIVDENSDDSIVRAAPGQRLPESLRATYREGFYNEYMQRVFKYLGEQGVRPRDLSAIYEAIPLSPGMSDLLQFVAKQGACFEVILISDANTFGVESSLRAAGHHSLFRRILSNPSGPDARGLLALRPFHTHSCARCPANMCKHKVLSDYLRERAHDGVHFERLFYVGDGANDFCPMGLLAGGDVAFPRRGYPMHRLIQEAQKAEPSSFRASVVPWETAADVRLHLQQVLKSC
A3A deaminase = inhibitors of human APOBEC3A DNA deaminase | actives 0.41% (n = 330,000) | inhibition, % at 20 µM | P31941 | recombinant A3A, FAM/TAMRA ssDNA deamination fluorescence | AID 493011;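 active = at least 40% inhibition at 20 µM here, with at most 30% in a related deaminase screen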;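 also: plate controls were A3A with DMSO for no effect and wells lacking A3A enzyme for full effect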
Target sequence (P31941 whole entry, looked up): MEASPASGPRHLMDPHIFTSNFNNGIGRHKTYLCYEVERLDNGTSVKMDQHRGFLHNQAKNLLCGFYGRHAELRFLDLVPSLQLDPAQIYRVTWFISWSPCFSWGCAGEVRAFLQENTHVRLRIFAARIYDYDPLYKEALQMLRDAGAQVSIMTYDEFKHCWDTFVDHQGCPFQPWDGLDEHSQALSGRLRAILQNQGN
A3G deaminase = APOBEC3G (human) deaminase inhibition. Q9HC16. recombinant A3G, ssDNA deamination FAM/TAMRA fluorescence. inhibition, % at 20 µM. actives 0.28% (n = 330,000). AID 493012;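 active = inhibition of at least 40% at 20 µM, with no more than 30% in the related APOBEC3A deaminase screen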;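 also: plate controls were DMSO wells with A3G for no effect and wells lacking A3G enzyme for full effect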
The depositor's hits bear a star; x = not tested or not shown.

SMILES	TbMetRS inhib	p-CIP stab down	PHOSPHO1 block	A3A deaminase	A3G deaminase
Cc1ccc(S(=O)(=O)NCc2ccc(C(=O)N3CCN(c4ccccc4)CC3)cc2)cc1	-1.1	-2.8	73.1*	-0.2	-0.8
CN1CCN(C(=O)c2ccc3c(=O)n(Cc4ccco4)c(=S)[nH]c3c2)CC1	-1.1	-1.2	68.6*	-3.4	-2.2
Cc1nn(C)cc1CN1CCC(n2nccc2NC(=O)CCCc2ccccc2)CC1	0.1	-16.8	31.8	-2.2	-5.6
c1ccc(Cc2nn3c(Cn4nnc5ccccc54)nnc3s2)cc1	-0.6	-13.5	91.3*	3.5	14.1
Cc1cc(C(=O)Cn2cnc3cc(F)ccc3c2=O)c(C)n1C1CC1	0.0	x	x	-1.1	-1.0
Cc1[nH]c2ccccc2c1/C=N/NC(=O)c1ccccc1	0.2	-1.1	6.2	-1.6	-3.8
CC(C)C[C@@H]1NC(=O)[C@H](C(C)C)NC(=O)c2cc([N+](=O)[O-])cc(I)c2OCC[C@@H](C(N)=O)NC1=O	-0.4	-3.7	-8.6	3.3	-6.3
CC1=NNC(=O)C1CCC(=O)N/N=C/c1c(Cl)cccc1Cl (stereo not given)	-0.6	-2.6	64.7*	-2.3	-6.5
COc1nc(NCCc2ccc(OC)c(OC)c2)nc(Nc2ccccc2)n1	0.2	-3.6	61.5*	-2.3	-6.1
CC1=NC(=O)C(N=Nc2cccc(O)c2)N1c1ccccc1 (stereo not given)	-0.8	-1.9	95.0*	27.9	17.2
Cc1ccc(-c2nc(SC(C)C(=O)NC3CC3)n[nH]2)cc1 (stereo not given)	0.0	x	x	x	x
C=CCn1c(-c2cccc(OC)c2OC)n[nH]c1=S	0.6	-19.0	-86.2	-4.3	12.3
O=C(NCCN1CCCC1)c1ccc(Cn2c(=S)[nH]c3cc4c(cc3c2=O)OCO4)cc1	0.0	0.3	71.1*	5.4	12.0
CCCCNS(=O)(=O)c1ccc2nc(SCC(=O)c3ccc(C#N)cc3)[nH]c2c1	0.1	-10.8	99.0*	-10.8	-6.1
C=CCNc1nnc(SC2CC(=O)N(c3ccc(OCCC)cc3)C2=O)s1 (stereo not given)	-0.9	-3.4	99.8*	-1.3	32.4
CC(=O)N(c1ccccc1C)C1CCCC1	-0.8	9.6	7.3	-5.5	-5.1
Oc1ccc(/C=N/Nc2ccccc2)cc1	-0.4	10.0	-14.2	2.8	-0.8
COc1ccc(Nc2nnc(SCC(=O)c3cc(C)n(CC4CCCO4)c3C)s2)cc1 (stereo not given)	-0.1	-6.2	97.9*	-0.4	-3.8
COC(=O)N1C(=O)[C@](c2ccsc2)(C(C)C)N1C(=O)OC	-0.2	-14.3	66.8*	-1.2	-7.0
CC1=NN(c2ccc(C(=O)O)c(N)c2)C(=O)C1	-0.6	18.7	62.8*	71.9	47.6
S=c1[nH]nc(-c2ccc3ccccc3n2)o1	-1.1	-5.6	88.6*	-1.7	5.6
O=C(CSc1nnc(C2CCCCC2)n1Cc1ccccc1)NCc1ccco1	-1.1	-2.5	75.5*	4.9	2.1
Cc1ccnc(NC(=O)C2CCCN(S(=O)(=O)c3ccc4[nH]c(=O)ccc4c3)C2)c1 (stereo not given)	-0.3	-3.1	1.9	3.3	2.0
CCn1c(Cc2ccccc2)nnc1SCC(=O)Nc1nccs1	-0.4	3.7	-52.7	-2.5	-1.6
CCN(CC)CCNC(=O)c1ccc(CS(=O)(=O)c2ccccc2C)o1	0.1	-1.1	28.6	-3.2	-6.5
SMILES	TbMetRS inhib	p-CIP stab down	PHOSPHO1 block	A3A deaminase	A3G deaminase
CCN1CCN(C(=S)c2ccc(Cl)c(Cl)c2)CC1	-1.0	-2.2	95.0*	-6.2	10.0
CCOc1ccc(C(=O)C(C)OC(=O)Cn2[nH]c(=O)c3ccccc3c2=O)cc1 (stereo not given)	-1.0	-10.8	46.6	2.3	-2.2
CCN1CCc2c(sc(NC(=S)NC(=O)c3ccc(Cl)cc3)c2C(N)=O)C1	-1.3	-105.0	66.8*	-4.1	-5.6
O=C(COc1ccc2c3c(c(=O)oc2c1)CCC3)NCCCN1CCOCC1	-0.1	2.3	61.6*	-5.2	-10.0
CCOC(=O)c1ccc(N2C(=O)CC(Sc3nnc(C)s3)C2=O)cc1 (stereo not given)	-0.5	2.8	100.2*	-4.9	21.7
CCn1c(SCC(=O)N/N=C/C(C)=C\c2ccco2)nnc1-c1ccccc1	-0.6	-1.9	0.0	5.1	1.7
Cc1ccc(Nc2nnc(SCC(=O)N(C)C3CCS(=O)(=O)C3)s2)cc1 (stereo not given)	2.0	7.5	6.6	4.1	2.6
Cc1ccccc1N1C(=O)CC(N2CCN(C(=O)c3ccco3)CC2)C1=O (stereo not given)	-0.3	-27.1	25.0	-1.0	5.6
Cc1cccc(OCc2nnc(SCC(=O)c3cccs3)n2C)c1C	-0.7	-14.9	75.5*	-1.2	-2.7
COc1ccc2c(c1)c(=O)oc1cc(OC(C(=O)O)c3ccccc3)ccc12 (stereo not given)	0.1	-1.5	32.7	4.0	-0.7
Clc1ccc(-c2cn3nc4c(nc3n2)CCCC4)cc1	-0.8	-4.5	88.2*	-2.1	-0.2

Screening results (PubChem)
